The values that follow come from ChEMBL document CHEMBL1132309, “(R)-3,3,3-Trifluoro-2-hydroxy-2-methylpropionamides are orally active inhibitors of pyruvate dehydrogenase kinase” (J Med Chem, 1999).

Molecules are shown by their SMILES. Activity calls are given as the source filed them. The calls are words filed in the database; no cut-off is given here.

Data set [1] concerns the target T1, Pyruvate dehydrogenase kinase (Rattus norvegicus) (UniProt Q63065+A6IPZ9+Q64536+O54937). Kind of data set: In vivo inhibition of pyruvate dehydrogenase kinase, reduced lactate level in normal 24 hr r fasted rats at 100 umol/kg oral dose. The data set is classed as functional, organism-based. Also on record: scale not given: the % may be the effect or the level left.

Data set [2] addresses T1, Pyruvate dehydrogenase kinase (Rattus norvegicus). Kind of data set: In vivo inhibition of pyruvate dehydrogenase kinase, reduced lactate level in normal 24 hr r fasted rats at 30 umol/kg oral dose. Also on record: scale not given: the % may be the effect or the level left. In kind it is functional, organism-based.
Data set [3] can be described thus: The biological half life the compound was measured at the dose of 100 umol/kg. In kind it is ADME, organism-based. Particulars: rat, in vivo. A digest of the protocol:
(§1)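 Oral dosing at 30, 100 and 300 μmol/kg. Blood plasma concentrations followed to give peak concentration and estimated half-life.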

Data set [4] can be described thus: The area under the curve of compound was measured at the dose of 100 umol/kg. In kind it is ADME, organism-based. To be noted: rat, in vivo. The method, boiled down:
as §1

Data set [5] can be described thus: The time to reach maximum concentration of compound was measured at the dose of 100 umol/kg. In kind it is ADME, organism-based. Particulars: rat, in vivo. The method, boiled down: as §1
The target in data set [6] is pyruvate dehydrogenase kinase (Sus scrofa). Put plainly: In vitro inhibitory activity against Pyruvate dehydrogenase kinase by primary enzymatic assay.
Data set [7] can be described thus: The maximum concentration of compound was measured at the dose of 100 umol/kg. Also on record: dose 100 umol/kg. To be noted: rat, in vivo. In kind it is ADME, organism-based. The method, boiled down:
as §1

The target of data set [8] is Pyruvate dehydrogenase kinase (Homo sapiens, UniProt Q15119+Q15120+Q16654+Q15118). Put plainly: […] inhibion of pyruvate dehydrogenase kinase, increased oxidation of lactate. In kind it is functional. A digest of the protocol:
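Human fibroblasts, modified Ofenstein assay: conversion of [14C]lactate to 14CO2, taken as activation of the PDH complex. EC50 in μM ± standard error.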

The target in data set [9] is T1, Pyruvate dehydrogenase kinase (Rattus norvegicus). Put plainly: In vivo inhibition of pyruvate dehydrogenase kinase, reduced lactate level in normal 24 hr r fasted rats at 1 umol/kg oral dose. In kind it is functional, organism-based. Also on record: scale not given: the % may be the effect or the level left.
Data set [10] has the same target. Put plainly: In vivo inhibition of pyruvate dehydrogenase kinase, reduced lactate level in normal 24 hr r fasted rats at 10 umol/kg oral dose. The data set is classed as functional, organism-based. Also on record: scale not given: the % may be the effect or the level left.
The target is the same in data set [11]. Kind of data set: In vivo inhibition of pyruvate dehydrogenase kinase, reduced lactate level in normal 24 hr r fasted rats at 3 umol/kg oral dose. The data set is classed as functional, organism-based. Also on record: scale not given: the % may be the effect or the level left.
Data set [12] has the same target. Put plainly: In vivo inhibition of pyruvate dehydrogenase kinase, reduced lactate level in normal 24 hr r fasted rats at 300 umol/kg oral dose; Not active. In kind it is functional, organism-based.
Data set [13] in a line: The maximum concentration of compound was measured at the dose of 30 umol/kg. Also on record: dose 30 umol/kg. In kind it is ADME, organism-based. To be noted: rat, in vivo. A digest of the protocol: as §1
A short description of data set [14]: The area under the curve of compound was measured at the dose of 30 umol/kg. In kind it is ADME, organism-based. To be noted: rat, in vivo. A digest of the protocol: as §1
In data set [15] the target is T1, Pyruvate dehydrogenase kinase (Rattus norvegicus). Put plainly: In vivo inhibition of pyruvate dehydrogenase kinase, reduced lactate level in normal 24 hr r fasted rats at 100 uMmol/kg oral dose. The data set is classed as functional, organism-based. Also on record: dose or concentration left out as unconfirmed.
Data set [16] is described as follows: The biological half life the compound was measured at the dose of 30 umol/kg. To be noted: rat, in vivo. In kind it is ADME, organism-based. A digest of the protocol:
as §1

Data set [17] in a line: The time to reach maximum concentration of compound was measured at the dose of 30 umol/kg. To be noted: rat, in vivo. In kind it is ADME, organism-based. The method, boiled down: as §1
The target of data set [18] is T1, Pyruvate dehydrogenase kinase (Rattus norvegicus). Kind of data set: In vivo inhibition of pyruvate dehydrogenase kinase, reduced lactate level in normal 24 hr r fasted rats at 1 mmol/kg oral dose. In kind it is functional, organism-based. Also on record: scale not given: the % may be the effect or the level left.
Data set [19] has the same target. Kind of data set: In vivo inhibition of pyruvate dehydrogenase kinase, reduced lactate level in normal 24 hr r fasted rats at 300 umol/kg oral dose. Also on record: scale not given: the % may be the effect or the level left. In kind it is functional, organism-based.
Data set [20] is described as follows: The time to reach maximum concentration of compound was measured at the dose of 300 umol/kg. The data set is classed as ADME, organism-based. Particulars: rat, in vivo. A digest of the protocol:
as §1

A short description of data set [21]: The area under the curve of compound was measured at the dose of 300 umol/kg. Particulars: rat, in vivo. The data set is classed as ADME, organism-based. The method, boiled down:
as §1

A short description of data set [22]: The maximum concentration of compound was measured at the dose of 300 umol/kg. The data set is classed as ADME, organism-based. Also on record: dose 300 umol/kg. To be noted: rat, in vivo. The method, boiled down: as §1

One may read the half-life as how long it takes for the measured level to halve. By AUC is commonly meant the area under the concentration-time curve, a measure of exposure. By Tmax is commonly meant the time from dosing to the highest level. As usually defined, the IC50 is the concentration that inhibits the measured activity by half. What is called Cmax is the peak of the concentration-time curve. In general, EC50 refers to the concentration needed to bring the measured effect to its halfway point. Consider `C[C@@](O)(C(=O)Nc1ccc(C(=O)O)cc1Cl)C(F)(F)F`, for which the Control in data set [1] turned out to be 70%; in [2], 98%. The half-life in [3] is 4.6 h. Also, the AUC in [4] was 143 µM·h. Moreover, the Tmax in data set [5] stood at 0.5 h. Moreover, the IC50 in [6] amounted to 90 nM. The compound also yielded a Cmax in data set [7] of 87.3 µM. This compound also showed an EC50 in data set [8] of 1400 nM.

Consider `C[C@@H]1CN(C(=O)[C@@](C)(O)C(F)(F)F)[C@@H](C)CN1C(=O)c1ccc(C#N)cc1`, for which the results for the Control in [9], in data set [10] and in data set [11] were 87%, 74% and 90%, respectively. Moreover, the IC50 in data set [6] came out at 16.5 nM. In addition, in [8], the EC50 was 57 nM.

Turning to `C[C@@](O)(C(=O)Nc1ccc(S(=O)(=O)N2CCCCC2)cc1)C(F)(F)F`, in data set [6], the IC50 was determined as 9300 nM.

Regarding `C[C@](O)(C(=O)NC1CCCCC1)C(F)(F)F`, the IC50 in data set [6] stood at 200000 nM.

In the case of `C[C@@](O)(C(=O)Nc1ccc(C(=O)c2ccccc2)cc1Cl)C(F)(F)F`, in data set [6], the IC50 is 110 nM.

As to `C[C@@](O)(C(=O)Nc1ccc(C(=O)N2CCCCC2)cc1Cl)C(F)(F)F`, the Control entry in data set [12] was “inactive”. Further, the IC50 in data set [6] amounted to 1500 nM. This compound also displayed an EC50 in data set [8] of 590 nM.

For the compound `C[C@](O)(C(=O)Nc1ccccc1Cl)C(F)(F)F`, the IC50 in data set [6] was 9800 nM.

As to `C[C@@](O)(C(=O)N1CCN(C(=O)c2ccc(C#N)cc2)CC1)C(F)(F)F`, the IC50 in data set [6] stood at 6700 nM.

As to `CC(O)(C(=O)Nc1ccc(C(=O)c2ccccc2)cc1)C(F)(F)F` (single isomer, unassigned), the Control entry in data set [12] is “inactive”.

As for `C[C@@](O)(C(=O)Nc1ccc(S(=O)(=O)F)cc1Cl)C(F)(F)F`, the IC50 in data set [6] was 77 nM.

`COC(=O)c1ccc(NC(=O)[C@@](C)(O)C(F)(F)F)c(Cl)c1` gave an IC50 in data set [6] of 120 nM.

In the case of `C[C@@H]1CN(C(=O)[C@@](C)(O)C(F)(F)F)CCN1C(=O)OCc1ccccc1`, the IC50 in data set [6] came out at 21 nM.

Compound `C[C@@](O)(C(=O)NC1CCCCC1)C(F)(F)F` came in with an IC50 in data set [6] of 6200 nM.

For the compound `C[C@@H]1CN(C(=O)[C@@](C)(O)C(F)(F)F)[C@@H](C)CN1Cc1ccccc1`, in [6], the IC50 amounted to 82 nM.

On to `C[C@@H]1CN(C(=O)[C@@](C)(O)C(F)(F)F)CCN1C(=O)c1ccc(C#N)cc1`, for which the Control came to 60% in data set [2], 67% in [15] and 90% in [10]. The compound also showed a Cmax in data set [13] of 23.8 µM. The compound further returned an AUC in [14] of 196 µM·h. Moreover, the half-life in [16] was 3 h. Moreover, in [17], the Tmax is 1.25 h. The compound further yielded an IC50 in [6] of 79 nM. In [8], this compound displayed an EC50 of 250 nM.

On to `O=C([O-])C(Cl)Cl.[Na+]`, for which the Control in data set [18] came to 70%.

Regarding `C[C@@](O)(C(=O)Nc1ccc(S(=O)(=O)N2CCNCC2)cc1Cl)C(F)(F)F`, the Control in data set [19] stood at 72%. In data set [20], the Tmax is 6 h. The same compound showed an AUC in [21] of 670 µM·h. Also, the Cmax in data set [22] is 53.8 µM. Also, the concentration for half-maximal inhibition (IC50) in [6] was 55 nM. Further, the EC50 in data set [8] came out at 17000 nM.

In turn, `C[C@@](O)(C(=O)Nc1ccccc1)C(F)(F)F` had an IC50 in data set [6] of 35000 nM.

Take `C[C@@](O)(C(=O)Nc1ccccc1Cl)C(F)(F)F`: the Control entry in [12] is “inactive”. This compound also returned an IC50 in [6] of 300 nM. The EC50 in [8] is 5400 nM.
